RGS4 act: potentiators or activators of RGS4 | HEK293 M3R/inducible RGS4, carbachol calcium flux Fluo4; active compounds read low | B-score at 10 µM | actives 0.92% (n = 310,000) | AID 463111;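 active means B-score of the integrated calcium signal more than 4 SD below the library mean, with starting fluorescence not abnormally high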;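 further: negative B-score means reduced calcium response which marks RGS4 activation or potentiation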
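Material: M3R-expressing HEK293 line, RGS4 induced by doxycycline | Schedule: Overnight RGS4 induction, 30 min dye load 37 °C, 20 min compound RT | Measured by: Fluo4 fluorescence kinetic imaging of calcium | Read-out: Integrated calcium ratio converted to B score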
MrgX1 allo act: human MrgX1 positive allosteric modulation, primary screen; Q96LB2; B-score at 10 µM; actives 0.63% (n = 310,000); MrgX1-HEK293, Fluo-4 calcium flux, FDSS; active compounds read high;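 active means plate-corrected calcium response at least 3 library SD above typical, normal starting fluorescence, not activating the receptor alone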;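 further: compound read alongside a low EC10 to EC30 dose of BAM8-22 agonist; peak minus trough fluorescence over baseline measured at the second addition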
Target sequence (Q96LB2 whole entry, looked up): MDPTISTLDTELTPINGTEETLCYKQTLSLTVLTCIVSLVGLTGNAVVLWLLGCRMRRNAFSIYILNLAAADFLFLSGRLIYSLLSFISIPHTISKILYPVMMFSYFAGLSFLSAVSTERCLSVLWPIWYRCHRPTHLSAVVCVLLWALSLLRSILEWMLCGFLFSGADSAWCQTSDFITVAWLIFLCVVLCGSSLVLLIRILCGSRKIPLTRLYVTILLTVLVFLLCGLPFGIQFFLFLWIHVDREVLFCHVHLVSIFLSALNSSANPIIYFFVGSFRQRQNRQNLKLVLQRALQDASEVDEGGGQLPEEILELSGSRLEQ
RGS4 block: human RGS4 inhibition | P49798 | HEK293 M3R/RGS4 inducible, Fluo-4 calcium flux; active compounds read high; triggered by carbachol at its EC20 | B-score at 10 µM | actives 0.45% (n = 310,000);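 active means B-score, a plate-corrected calcium signal, over three deviations above library mean, with baseline fluorescence within five deviations of library mean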;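 further: RGS4 expression induced by doxycycline in cells with stable M3 receptor; B-score is computed from the integrated fluorescence ratio over baseline after carbachol; higher B-score means a larger calcium signal and so more RGS4 inhibition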
Target sequence (P49798 whole entry, looked up): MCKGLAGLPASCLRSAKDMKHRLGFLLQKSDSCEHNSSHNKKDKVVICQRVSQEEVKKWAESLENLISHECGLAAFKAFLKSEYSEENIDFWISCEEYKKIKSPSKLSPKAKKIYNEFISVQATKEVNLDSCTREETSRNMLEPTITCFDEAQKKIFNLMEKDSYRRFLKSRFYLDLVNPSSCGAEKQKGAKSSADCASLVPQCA
MrgX1 ag: activates human MrgX1 receptor signaling; B-score at 10 µM; MrgX1-HEK293 cells, Fluo-4 calcium fluorescence, agonist mode; active compounds read high; actives 0.44% (n = 310,000); Q96LB2;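 active means calcium response B-score plate-corrected fluorescence ratio at least 3 library SD, with starting fluorescence B-score inside 5 SD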
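System – MrgX1-expressing HEK293 cells · Incubation – cells plated overnight, dye loaded 0.5 h 37 °C, 0.5 h room temperature · Technique – kinetic Fluo-4 NW fluorescence of intracellular calcium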
MrgX1 antagonist: antagonists of human MrgX1 receptor; Q96LB2; MRGX1-HEK293 calcium flux, Fluo-4, BAM8-22 antagonism; active compounds read low; B-score at 10 µM; actives 1.3% (n = 310,000);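 active means calcium-response B-score plate-corrected more than 3 library SD below zero, starting fluorescence within 5 deviations, no agonist response on first addition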;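 further: peak minus trough fluorescence over baseline after final BAM8-22 challenge near maximal dose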
MrgX1 PAM conf: confirmation of human MrgX1 receptor positive allosteric modulators. actives 13% (n = 1,200). MrgX1-HEK293, Fluo-4 calcium fluorescence, FDSS. AID 602413. shares compounds with MrgX1 allo act. activation (ratio percentage), % at 10 µM;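 active means ratio at least 3 SD above the weak peptide control, stable starting fluorescence, no direct agonism earlier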;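 further: compound followed by low BAM8-22 agonist challenge near EC20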
HEK293 Ca flux: MrgX1 antagonist counter-screen hit in parental HEK293 cells. shares compounds with MrgX1 antagonist. Fluo-4 calcium fluorescence, FDSS. fluorescence ratio F(max-min)/F0 at 10 µM. actives 2% (n = 4,000);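 active means duplicate-averaged calcium fluorescence ratio at least three times the standard deviation of buffer wells, a nonspecific response in parental cells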
HEK293 Ca counter: activity in parental HEK293 cells without MrgX1; parental HEK293 calcium flux, Fluo-4 fluorescence ratio; active compounds read high; shares compounds with MrgX1 antagonist; fluorescence ratio F(max-min)/F0 at 10 µM; actives 0.4% (n = 4,000);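 active means calcium fluorescence ratio, averaged over duplicates, at least 3 SD of the buffer-well ratio, meaning a nonspecific response in receptor-free cells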;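 further: untransfected parental HEK293 lacking MrgX1 used as counterscreen for MrgX1 allosteric activators; fluorescence change taken during the second addition on a kinetic imager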
HEK293 Ca cntr2: counter-screen for MrgX1 activators: effect in parental HEK293 cells. shares compounds with MrgX1 antagonist. fluorescence ratio F(max-min)/F0 at 10 µM. actives 8.7% (n = 4,000). Fluo-4 calcium fluorescence (FDSS); active compounds read high;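 active means calcium fluorescence ratio at least three times the spread of buffer wells, meaning a non-specific response in parental cells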
An asterisk follows results filed as active; i = inactive; / = no result given. Sampled rows, rich in hits. Any-hit rate of the full collection: about 3.5%.

SMILES | RGS4 act | MrgX1 allo act | RGS4 block | MrgX1 ag | MrgX1 antagonist | MrgX1 PAM conf | HEK293 Ca flux | HEK293 Ca counter | HEK293 Ca cntr2
Cc1nccn1-c1c([N+](=O)[O-])c(=O)n(C)c2ccccc12 | i | i | i | i | i | / | / | / | /
COc1cc(C(=O)Nc2ccccc2C(=O)NCc2cccnc2)cc(OC)c1OC | i | 8.9* | i | i | i | i | i | i | i
COc1ccc(NC(=O)c2nc[nH]c2C(=O)N2CCC(C)CC2)cc1 | i | 8.2* | i | i | i | i | i | i | i
CC(=O)c1ccc(NC(=S)NC(=O)/C=C/c2ccco2)cc1 | i | i | i | i | i | / | / | / | /
COc1ccc(C2CC(c3c(-c4ccccc4)c4cc(Cl)ccc4[nH]c3=O)=NN2S(C)(=O)=O)cc1 (configuration not stated) | i | i | i | i | i | / | / | / | /
CCOc1ccc(-c2nc(CCl)cs2)cc1OC | i | i | i | i | i | / | / | / | /
CNc1ccc2nnc(C(F)(F)C(F)(F)C(F)(F)F)n2n1 | i | i | i | i | i | / | / | / | /
OC(CC#CCN1CCOCC1)(c1ccccc1)c1ccccc1 | i | i | i | i | i | / | / | / | /
O=C(NC(=S)NC1CCCCC1)c1ccc(F)cc1 | i | 7* | i | i | i | i | i | i | i
Cc1nnc(NC(=O)C2CCCN2C(=O)Nc2ccccc2)s1 (configuration not stated) | i | i | i | i | i | / | / | / | /
CCn1c(CNC(=O)c2cccnc2)cc2ccccc21 | i | i | i | i | i | / | / | / | /
CCOCC(=O)Nc1ccc(S(=O)(=O)NCC2CCCO2)cc1 (configuration not stated) | i | 11* | i | i | i | i | i | i | i
CC1CCCC(NC(=O)Cn2cc3c(n2)CCCCC3)C1C (configuration not stated) | i | 6.5* | i | i | i | i | i | i | i
Cc1nc(Oc2ccccc2)c2ccsc2n1 | i | 9.8* | i | i | i | 4.8%* | i | i | i
CCCn1c(SCC(=O)Nc2ccccc2Cl)n[nH]c1=O | i | 6.6* | i | i | i | i | i | i | i
CC(=O)N1c2ccc(S(=O)(=O)N(C)Cc3ccccc3)cc2CC1C (configuration not stated) | i | 7.2* | i | i | i | i | i | i | i
Cc1cc(C)nc(-n2nc(C)c(Sc3ccc(F)cc3)c2N)n1 | i | 11* | i | i | i | i | i | i | i
Cc1ccn2c(NC3CCCC3)c(-c3ccccn3)nc2c1 | i | 12* | i | i | i | i | i | i | i
Cc1ccc(S(=O)(=O)ON2C(=O)c3ccccc3C2=O)c(C)c1 | / | 36* | / | i | i | i | i | i | i
CC(C)Nc1nc(NC(C)(C)C)nc(Oc2ccc(=O)n(C)n2)n1 | i | 28* | i | i | i | i | i | i | i
O=c1c2ccccc2c(C=Nc2cccc(S(=O)(=O)NCc3ccco3)c2)c(O)n1-c1ccc(Cl)cn1 | i | i | i | i | i | / | / | / | /
COc1ccccc1CNC(=O)c1oc2ccccc2c1C | i | 6.7* | i | i | i | i | i | i | i
COc1ccc(OC)c(Nc2nc(N)nc(CSc3nnc(N)s3)n2)c1 | i | i | i | i | i | / | / | / | /
Cc1ccccc1NS(=O)(=O)c1ccc(NC(=O)c2ccco2)cc1 | i | 11* | i | i | i | i | i | i | i
COC(=O)c1ccc(Oc2nc(C)cc(Oc3ccccc3)n2)cc1 | i | 19* | i | i | i | 7.3%* | i | i | i
SMILES | RGS4 act | MrgX1 allo act | RGS4 block | MrgX1 ag | MrgX1 antagonist | MrgX1 PAM conf | HEK293 Ca flux | HEK293 Ca counter | HEK293 Ca cntr2
Cc1cccn2c(=O)c(C=NCc3ccccc3)c(NCCO)nc12 | i | i | i | i | i | / | / | / | /
COc1ccccc1C(=O)NCC(=O)N/N=C(\C)Cc1ccccc1 | i | i | i | i | i | / | / | / | /
C=CCn1c(=O)c(C(=O)Nc2ccccc2S(N)(=O)=O)c(O)c2ccccc21 | i | 8.4* | i | i | i | i | i | i | i
Cc1cc(OCC(=O)OCC(=O)Nc2cc(C(F)(F)F)ccc2N2CCOCC2)ccc1Cl | i | i | i | i | i | / | / | / | /
COc1cc(/C=C/c2[nH]c(=O)[nH]c(=O)c2[N+](=O)[O-])cc(OC)c1O | i | i | i | i | i | / | / | / | /
COC(=O)C(NC(C)=O)(Nc1nc2c(C)cc(C)cc2s1)C(F)(F)F (configuration not stated) | i | 17* | i | i | i | i | i | i | i
Cc1ccc(OCCCNCCO)c(Br)c1 | i | 7.5* | i | i | i | i | i | i | i
NC(=O)COC(=O)c1ccccc1Oc1ccccc1 | i | i | i | i | i | / | / | / | /
CN(CCNC(=O)C1CCCN(c2ncnc3c2nc2n3CCCCC2)C1)Cc1ccccc1 (configuration not stated) | i | i | i | i | i | / | / | / | /
O=C(CSc1nc2ccccc2c(=O)n1CC1CCCO1)NCC1CCCO1 (configuration not stated) | i | 8.2* | i | i | i | i | i | i | i
CN1CCN(C(=S)C(=O)Nc2ccc(Br)cc2)CC1 | i | 11* | i | i | i | i | i | i | i
O=c1[nH]c(Nc2ccccc2)cc2ccccc12 | i | 19* | i | i | i | 34%* | i | i | i
COc1cccc(C(=O)Nc2nnc(-c3ccccc3)s2)c1OC | i | 10* | i | i | i | i | i | i | i

Screening results from PubChem BioAssay.
